In ChEMBL document CHEMBL4177595, “Design and synthesis of a novel series of orally active, selective somatostatin receptor 2 agonists for the treatment of type 2 diabetes” (Bioorg Med Chem, 2017):

How the values were obtained:
[1] = target: Somatostatin receptor type 2 (Homo sapiens, UniProt P30874); assay: Displacement of [125I]somatostatin-14 (Tyr11) from human SSTR2 expressed in CHO dhfr cell membranes after 60 mins by TopCount scintillation counting method
Outline: (§1)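 Membrane fractions were prepared from CHO dhfr- cells stably transfected with each human SSTR subtype, with a high-expressing single colony selected for each. Membranes in 25 mM Tris-HCl pH 7.4 with 0.1% BSA, EDTA and protease inhibitors were incubated with 50 pM [125I]SST-14 (Tyr11) and a range of compound concentrations for 60 min at room temperature. Excess SST-14 defined nonspecific binding. Samples were filtered on PEI-soaked GF/B filters before counting. IC50 came from pseudo-Hill fitting.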

[2] = Lipophilicity, log D of the compound; type: physicochemical; details: octanol/water
[3] = system: HepG2; assay: Induction of phospholipidosis in human HepG2 cells up to 50 uM after 24 hrs by NBD-PE fluorophore-based assay relative to amiodarone; type: cell-based; details: hepg2, 24 h
[4] = target: Somatostatin receptor type 1 (Homo sapiens, UniProt P30872); assay: Displacement of [125I]somatostatin-14 (Tyr11) from human SSTR1 expressed in CHO dhfr cell membranes after 60 mins by TopCount scintillation counting method; outline: as §1
[5] = target: Somatostatin receptor type 3 (Homo sapiens, UniProt P32745); assay: Displacement of [125I]somatostatin-14 (Tyr11) from human SSTR3 expressed in CHO dhfr cell membranes after 60 mins by TopCount scintillation counting method; outline: as §1
[6] = target: Somatostatin receptor type 4 (Homo sapiens, UniProt P31391); assay: Displacement of [125I]somatostatin-14 (Tyr11) from human SSTR4 expressed in CHO dhfr cell membranes after 60 mins by TopCount scintillation counting method; outline: as §1
[7] = target: Somatostatin receptor type 5 (Homo sapiens, UniProt P35346); assay: Displacement of [125I]somatostatin-14 (Tyr11) from human SSTR5 expressed in CHO dhfr cell membranes after 60 mins by TopCount scintillation counting method; outline: as §1
[8] = Plasma concentration in Sprague-Dawley rat at 0.3 mg/kg, iv after 5 mins; type: ADME, organism-based
[9] = AUC in Sprague-Dawley rat at 0.3 mg/kg, iv after 1 hr; type: ADME, organism-based; parameters: time < 1 hr, dose 0.3 mg/kg, route intravenous; details: in vivo
[10] = MRT in Sprague-Dawley rat at 0.3 mg/kg, iv; type: ADME, organism-based; details: in vivo
[11] = Volume of distribution at steady state in Sprague-Dawley rat at 0.3 mg/kg, iv after 1 hr; type: ADME, organism-based; details: in vivo, read-out: Vdss
[12] = Total clearance in Sprague-Dawley rat at 0.3 mg/kg, iv after 1 hr; type: ADME, organism-based; details: in vivo
[13] = Cmax in Sprague-Dawley rat at 1 mg/kg, po after 1 hr; type: ADME, organism-based; parameters: dose 1 mg/kg, route oral; details: in vivo
[14] = AUC in Sprague-Dawley rat at 1 mg/kg, po after 1 hr; type: ADME, organism-based; parameters: time < 1 hr, dose 1 mg/kg, route oral; details: in vivo
[15] = MRT in Sprague-Dawley rat at 1 mg/kg, po; type: ADME, organism-based; details: in vivo
[16] = Oral bioavailability in Sprague-Dawley rat at 1 mg/kg after 1 hr; type: ADME, organism-based; details: in vivo
[17] = Tmax in Sprague-Dawley rat at 1 mg/kg, po after 1 hr; type: ADME, organism-based; details: in vivo
[18] = species on record: Rattus norvegicus; assay: Inhibition of hypoglycemia-induced glucagon secretion in Sprague-Dawley rat pretreated for 1 hr followed by insulin addition measured after 30 mins post insulin secretion by radioimmunoassay; type: functional
Outline: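 SD rats were given compound orally, then insulin 2 IU/kg s.c. 1 h after dosing. Tail-vein blood was drawn 30 min after insulin, and plasma glucagon was measured by radioimmunoassay. Values are means ± SD (n = 6), compared with vehicle by one-tailed Williams' test. ED50 was derived from the dose-response.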

[19] = species on record: Rattus norvegicus; assay: Antidiabetic activity in Wistar rat type 2 diabetic model assessed as inhibition of glucose excursion up to 60 mins by meal tolerance test; type: functional; details: 1 h, read-out: MED
Outline: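 Female Wistar fatty rats were fasted overnight and then dosed orally with vehicle or compound, followed by a liquid meal challenge (20 kcal/kg). Plasma glucose was followed over time. The read-out was AUC of delta plasma glucose, and a minimum effective dose was determined.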

Sequence of Somatostatin receptor type 2 (P30874 whole entry): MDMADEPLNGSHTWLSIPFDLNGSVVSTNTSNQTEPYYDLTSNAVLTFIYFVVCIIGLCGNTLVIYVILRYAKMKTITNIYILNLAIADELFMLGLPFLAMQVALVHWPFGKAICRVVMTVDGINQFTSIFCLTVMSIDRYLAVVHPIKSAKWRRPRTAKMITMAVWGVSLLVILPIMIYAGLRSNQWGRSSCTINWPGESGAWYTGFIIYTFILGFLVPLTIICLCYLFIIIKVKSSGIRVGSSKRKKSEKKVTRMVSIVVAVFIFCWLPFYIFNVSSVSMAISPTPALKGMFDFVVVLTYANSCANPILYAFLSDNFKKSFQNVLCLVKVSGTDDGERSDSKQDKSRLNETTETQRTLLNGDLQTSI
Sequence of Somatostatin receptor type 5 (P35346 whole entry): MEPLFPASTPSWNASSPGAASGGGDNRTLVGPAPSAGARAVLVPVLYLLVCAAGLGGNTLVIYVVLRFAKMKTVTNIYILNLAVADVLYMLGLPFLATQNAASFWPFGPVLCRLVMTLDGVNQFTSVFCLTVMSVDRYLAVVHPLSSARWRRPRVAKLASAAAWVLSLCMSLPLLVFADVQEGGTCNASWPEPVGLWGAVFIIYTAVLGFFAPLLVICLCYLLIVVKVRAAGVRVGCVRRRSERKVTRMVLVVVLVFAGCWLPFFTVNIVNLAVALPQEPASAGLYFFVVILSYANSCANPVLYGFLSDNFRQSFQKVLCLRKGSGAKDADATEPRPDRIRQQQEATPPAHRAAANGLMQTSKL
Sequence of Somatostatin receptor type 1 (P30872 whole entry): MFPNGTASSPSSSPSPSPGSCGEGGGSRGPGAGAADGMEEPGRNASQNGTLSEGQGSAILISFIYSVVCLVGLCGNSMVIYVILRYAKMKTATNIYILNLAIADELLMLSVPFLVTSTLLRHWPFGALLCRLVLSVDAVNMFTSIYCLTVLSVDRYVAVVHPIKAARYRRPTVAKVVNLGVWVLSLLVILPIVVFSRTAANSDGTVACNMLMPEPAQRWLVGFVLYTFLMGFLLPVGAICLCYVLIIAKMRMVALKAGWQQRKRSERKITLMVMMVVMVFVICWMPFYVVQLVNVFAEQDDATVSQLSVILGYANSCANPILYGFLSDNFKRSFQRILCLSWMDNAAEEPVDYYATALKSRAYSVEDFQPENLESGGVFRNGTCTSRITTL
Sequence of Somatostatin receptor type 4 (P31391 whole entry): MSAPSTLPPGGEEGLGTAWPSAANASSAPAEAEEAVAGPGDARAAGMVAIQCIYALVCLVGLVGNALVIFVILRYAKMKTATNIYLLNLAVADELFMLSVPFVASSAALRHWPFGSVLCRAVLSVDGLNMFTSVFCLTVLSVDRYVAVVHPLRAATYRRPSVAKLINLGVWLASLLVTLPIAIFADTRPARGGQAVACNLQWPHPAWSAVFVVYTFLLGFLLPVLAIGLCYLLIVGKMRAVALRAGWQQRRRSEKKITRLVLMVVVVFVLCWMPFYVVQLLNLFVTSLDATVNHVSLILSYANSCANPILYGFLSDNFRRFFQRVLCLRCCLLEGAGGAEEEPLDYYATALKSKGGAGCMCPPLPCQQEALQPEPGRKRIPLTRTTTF
Sequence of Somatostatin receptor type 3 (P32745 whole entry): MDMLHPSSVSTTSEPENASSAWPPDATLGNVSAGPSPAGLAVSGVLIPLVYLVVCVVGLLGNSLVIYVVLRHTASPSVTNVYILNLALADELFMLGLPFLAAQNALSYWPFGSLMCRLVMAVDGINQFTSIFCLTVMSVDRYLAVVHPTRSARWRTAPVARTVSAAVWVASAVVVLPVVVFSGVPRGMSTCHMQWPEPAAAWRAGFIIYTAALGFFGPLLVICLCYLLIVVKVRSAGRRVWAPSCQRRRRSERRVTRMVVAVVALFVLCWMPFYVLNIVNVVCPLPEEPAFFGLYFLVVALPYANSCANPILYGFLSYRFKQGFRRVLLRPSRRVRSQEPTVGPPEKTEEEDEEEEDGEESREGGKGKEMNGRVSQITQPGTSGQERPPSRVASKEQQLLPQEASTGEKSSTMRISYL

Row | IC50 [1] [nM] | logD [2] | Compound | Activity [3] [%] | also measured
1 | 0.68 | 1.84 | CC(=O)c1ccc(CN(C)C)cc1NC(=O)[C@H](NC(=O)N1CCC(C(=O)c2cccs2)CC1)[C@@H](C)c1c[nH]c2ccccc12 | 91 | –
2 | 0.6 | 1.55 | CCOc1ccc(CN(C)C)cc1NC(=O)[C@H](NC(=O)N1CCC(C(=O)C2CCC2)CC1)[C@@H](C)c1c[nH]c2ccccc12 | 75 | –
3 | 2.3 | 1.14 | CCOc1ccc(CN(C)C)cc1NC(=O)[C@H](NC(=O)N1CCC(C(=O)c2ccco2)CC1)[C@@H](C)c1c[nH]c2ccccc12 | 54 | –
4 | 0.58 | 1.89 | CCOc1ccc(CN(C)C)cc1NC(=O)[C@H](NC(=O)N1CCC(C(=O)c2cccs2)CC1)[C@@H](C)c1c[nH]c2ccccc12 | 98 | –
5 | 2.6 | 1.57 | CCOc1ccc(CN(C)C)cc1NC(=O)[C@H](NC(=O)N1CCC(C(=O)c2ccccn2)CC1)[C@@H](C)c1c[nH]c2ccccc12 | 81 | –
6 | 0.2 | 2.22 | CCOc1ccc(CN(C)C)cc1NC(=O)[C@H](NC(=O)N1CCN(c2ccc(F)cc2)CC1)[C@@H](C)c1c[nH]c2ccccc12 | 99 | –
7 | 2.1 | 0.73 | CCOc1ccc(CN(C)C)cc1NC(=O)[C@H](NC(=O)N1CCN(C(=O)C2CCC2)CC1)[C@@H](C)c1c[nH]c2ccccc12 | 32 | –
8 | 2 | 1.35 | CCOc1ccc(CN(C)C)cc1NC(=O)[C@H](NC(=O)N1CCC(C(=O)c2nccs2)CC1)[C@@H](C)c1c[nH]c2ccccc12 | 74 | –
9 | 0.2 | 3 | CCOc1ccc(CN(C)C)cc1NC(=O)[C@H](NC(=O)N1CCC(c2ccccc2)CC1)[C@@H](C)c1c[nH]c2ccccc12 | 111 | IC50 [7]: > 100 nM
10 | 0.89 | 2.01 | CCOc1ccc(CN(C)C)cc1NC(=O)[C@H](NC(=O)N1CCC(C(=O)CC(C)C)CC1)[C@@H](C)c1c[nH]c2ccccc12 | 76 | –
11 | 1.1 | 1.5 | CCOc1ccc(CN(C)C)cc1NC(=O)[C@H](NC(=O)N1CCC(C(=O)C(C)C)CC1)[C@@H](C)c1c[nH]c2ccccc12 | 63 | –

More lines, now with the values behind:

Row | Compound | IC50 [1] [nM] | logD [2] | Activity [3] [%] | also measured
12 | CC(=O)c1ccc(CN(C)C)cc1NC(=O)[C@H](NC(=O)N1CCN(C(=O)C(C)(C)C)CC1)[C@@H](C)c1c[nH]c2ccccc12 | 0.98 | 0.68 | 36 | –
13 | CCOc1ccc(CN(C)C)cc1NC(=O)[C@H](NC(=O)N1CCN(c2ccc(F)cc2C)C(=O)C1)[C@@H](C)c1c[nH]c2ccccc12 | 0.2 | 1.86 | 47 | –
14 | CC(=O)c1ccc(CN(C)C)cc1NC(=O)[C@H](NC(=O)N1CCN(C(=O)C2CCC2)CC1)[C@@H](C)c1c[nH]c2ccccc12 | 1.8 | 1.04 | 46 | –
15 | CCOc1ccc(CN(C)C)cc1NC(=O)[C@H](NC(=O)N1CCN(c2ccc(F)cc2)C(=O)C1)[C@@H](C)c1c[nH]c2ccccc12 | 0.2 | 1.65 | 36 | –
16 | C[C@@H](c1c[nH]c2ccccc12)[C@@H](NC(=O)N1CCN(c2ccc(F)cc2)C(=O)C1)C(=O)Nc1cc(CN(C)C)ccc1OC(F)(F)F | 0.53 | 2.73 | 50 | –
17 | CCCCc1oc2ccccc2c1C(=O)c1cc(I)c(OCCN(CC)CC)c(I)c1 [AMIODARONE] | – | – | 100 | –
18 | CCOc1ccc(CN(C)C)cc1NC(=O)[C@H](NC(=O)N1CCN(C(=O)C(C)(C)C)CC1)[C@@H](C)c1c[nH]c2ccccc12 | 2.3 | 1.09 | 38 | –
19 | CC(=O)c1ccc(CN(C)C)cc1NC(=O)[C@H](NC(=O)N1CCN(c2ccc(F)cc2)C(=O)C1)[C@@H](C)c1c[nH]c2ccccc12 | 0.31 | 1.59 | 37 | –
20 | Cc1cc(F)ccc1N1CCN(C(=O)N[C@@H](C(=O)Nc2cc(CN(C)C)ccc2OC(F)(F)F)[C@@H](C)c2c[nH]c3ccccc23)CC1=O | 0.17 to 0.27 | 2.95 | 58 | IC50 [4]: 5100 nM; IC50 [5]: 360 nM; IC50 [6]: 100 nM; IC50 [7]: 1700 nM; concentration at 5 min [8]: 194 ng/mL; AUC at 1 h [9]: 119 ng·h/mL; MRT [10]: 2.57 h; Vd [11]: 6.63 L/kg; clearance [12]: 43.5 mL/min/kg; Cmax [13]: 10.3 ng/mL; AUC at 1 h [14]: 22.9 ng·h/mL; MRT [15]: 5.69 h; bioavailability [16]: 5.8%; Tmax [17]: 0.83 h; ED50 [18]: 1.1 mg/kg; minimal effective dose [19]: 3 mg/kg
21 | CC(=O)c1ccc(CN(C)C)cc1NC(=O)[C@H](NC(=O)N1CCC(C(=O)C2CCC2)CC1)[C@@H](C)c1c[nH]c2ccccc12 | 0.69 | 1.5 | 84 | –
22 | C[C@@H](c1c[nH]c2ccccc12)[C@@H](NC(=O)N1CCN(C(=O)C(C)(C)C)CC1)C(=O)Nc1cc(CN(C)C)ccc1OC(F)(F)F | 2.8 | 2.18 | 48 | –
23 | CC(=O)c1ccc(CN(C)C)cc1NC(=O)[C@H](NC(=O)N1CCC(C(=O)C(C)C)CC1)[C@@H](C)c1c[nH]c2ccccc12 | 2 | 1.44 | 58 | –
24 | CC(=O)c1ccc(CN(C)C)cc1NC(=O)[C@H](NC(=O)N1CCN(c2ccc(F)cc2C)C(=O)C1)[C@@H](C)c1c[nH]c2ccccc12 | 0.24 | 1.81 | 30 | –
